Results published in ChEMBL document CHEMBL4020797, “Design, synthesis and evaluation of antitumor acylated monoaminopyrroloquinazolines” (2017).

Key:
[1] = tested on: MDA-MB-468; assay: Antiproliferative activity against human MDA-MB-468 after 72 hrs by MTT assay; format: functional; details: for GI50: MDA-MB-468, 72 h
Summary of the method: (§1)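 Triple-negative breast cancer cells were exposed to a range of compound concentrations for 72 h, and viable cells were then quantified spectrophotometrically with MTT reagent. GI50 (concentration giving 50% growth inhibition) was derived from dose-response curves by non-linear regression and reported as mean ± SD from at least two independent measurements. The highest concentration tested was 100 μM.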

[2] = tested on: MDA-MB-231; assay: Antiproliferative activity against human MDA-MB-231 after 72 hrs by MTT assay; format: functional; details: for GI50: MDA-MB-231, 72 h; summary of the method: as §1

| GI50 [1] | GI50 [2] | Structure (SMILES) | Activity [1] | Activity [2] |
| --- | --- | --- | --- | --- |
| 28.3 µM | 72.8 µM | CCC(=O)Nc1ncc2c(ccc3[nH]ccc32)n1 |  |  |
| 2.02 µM | 3.46 µM | CCCC(=O)Nc1ncc2c(ccc3[nH]ccc32)n1 |  |  |
| > 100 µM | > 100 µM | CC(C)(C)C(=O)Nc1ncc2c(ccc3[nH]ccc32)n1 |  |  |
| > 100 µM | > 100 µM | CC(=O)Nc1ncc2c(ccc3[nH]ccc32)n1 |  |  |
| 0.088 µM | 0.2 µM | O=C(Nc1ncc2c(ccc3[nH]ccc32)n1)c1ccc2ccccc2c1 | Dose-dependent effect | Dose-dependent effect |
| > 100 µM | > 100 µM | CC(C)C(=O)Nc1ncc2c(ccc3[nH]ccc32)n1 |  |  |
